# From ChEMBL document CHEMBL1126885, “Alkylpurines as immunopotentiating agents. Synthesis and antiviral activity of certain alkylguanines” (1993)
# Tested on: Semliki Forest virus
# Experiment: In vivo antiviral protection against lethal Forest virus (SFV) infection at dosage of 100 mg/kg tested in 12 mice
# Format: functional
# In short: (§1)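 Female Swiss Webster mice, about 20 g, in groups of 12. Compound or placebo was dissolved in 2% aqueous sodium bicarbonate and given intraperitoneally 24 and 18 h before a lethal SFV challenge (10 LD50, pretitrated in mice). Treatment lasted 1 day. Survival was followed for 21 days, and survivor numbers were compared with placebo by two-tailed Fisher exact test.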
row,SMILES,Activity
1,Nc1nc(O)c2ncn(CCCCCCO)c2n1,2
2,C=CCn1c(=S)n(CCCCCC)c2nc(N)nc(O)c21,8
3,Nc1nc(O)c2nc(Br)n(CCCCCCO)c2n1,2
4,CCCCCCn1c(Cl)nc2c(O)nc(N)nc21,7
5,CCCCCCn1c(O)nc2c(O)nc(N)nc21,1
6,CCCCCCn1c(CC)nc2c(O)nc(N)nc21,3
7,CCCCCCn1c(C)nc2c(O)nc(N)nc21,0
8,CCCCCCn1c(S)nc2c(S)nc(N)nc21,0
9,C=CCSc1nc2c(O)nc(N)nc2n1CCCCCC,6
10,N#CCCCCCn1cnc2c(O)nc(N)nc21,5
11,C[C@]1(CO)OC(n2c(=O)sc3c(O)nc(N)nc32)[C@H](O)[C@@H]1O (some centres not stated),11

# Tested on: Semliki Forest virus
# Experiment: In vivo antiviral protection against lethal Forest virus (SFV) infection at dosage of 200 mg/kg tested in 12 mice
# Format: functional
# In short: as §1
row,SMILES,Activity
1,CCCCn1cnc2c(O)nc(N)nc21,10
2,CCn1cnc2c(O)nc(N)nc21,1
3,CCCCCCCn1c(Br)nc2c(O)nc(N)nc21,1
4,CCCCCCCCn1c(Br)nc2c(O)nc(N)nc21,3
5,CCCCCn1c(S)nc2c(O)nc(N)nc21,8
6,CCCCCCCCn1cnc2c(O)nc(N)nc21,1
7,CCCCCCn1c(=O)n(C)c2c(O)nc(N)nc21,11
8,CCCCn1c(Br)nc2c(O)nc(N)nc21,6
9,CCCCCCn1c(S)nc2c(O)nc(N)nc21,1
10,CCCn1cnc2c(O)nc(N)nc21,2
11,CCCCCCn1c(Br)nc2c(O)nc(N)nc21,4
12,CCCCCn1cnc2c(O)nc(N)nc21,8
13,CCCCCn1c(Br)nc2c(O)nc(N)nc21,8
14,Nc1nc(O)c2ncn(C3CCCCC3)c2n1,0
15,CCCCCCn1cnc2c(O)nc(N)nc21,12
16,Nc1nc(O)c2ncn(C3CCCC3)c2n1,0
